From ChEMBL document CHEMBL4818995, “Dual nicotinamide phosphoribosyltransferase and epidermal growth factor receptor inhibitors for the treatment of cancer” (Eur J Med Chem, 2021)

How the values were obtained:
Huh-7 = experiment: Antiproliferative activity against human Huh-7 cells assessed as inhibition of cell growth after 72 hrs by CCK8 assay; type: functional, cell-based
Procedure, shortened: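 Cells kept in RPMI or DMEM with 10% FBS and 1% penicillin/streptomycin, 37 °C, 5% CO2. Plated at 400-800 cells/well, treated with a range of test concentrations or vehicle for 72 h. CCK8 reagent added, absorbance read at 450 nm.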

NCI-H1975 = experiment: Antiproliferative activity against human NCI-H1975 cells harboring EGFR L858R/T790M double mutant assessed as inhibition of cell growth; type: functional
MCF7 = experiment: Antiproliferative activity against human MCF-7 cells assessed as inhibition of cell growth after 72 hrs by CCK8 assay; conditions: MCF7, 72 h
[1] = Toxicity in BALB/c nude mouse xenografted with human NCI-H1975 cells assessed as changes in body weight at 60 mg/kg, iv administered 5 days a week for 3 weeks; type: organism-based; conditions: in vivo, 504 h
Procedure, shortened: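 Female BALB/c nude mice aged 4-6 weeks, H1975 cells (3 × 10^6 in 0.1 ml RPMI-1640) implanted subcutaneously in the right flank. At day 12, tumors ~150 mm3, mice grouped n=6. […] Test agent in 5% ethanol/5% DMSO/10% Cremophor EL/80% saline at 60 mg/kg i.v. five times weekly. Vehicle group received i.v. vehicle. Tumor and body weight recorded daily by caliper; TV = width² × length × 0.5. Mean ± SD, Student's t-test.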

[2] = biological target: Epidermal growth factor receptor (Homo sapiens, UniProt P00533, T790M); experiment: Inhibition of N-terminal GST-tagged human recombinant EGFR T790M mutant (668 to 1210 residues) expressed in baculovirus expression system by Z'-LYTE kinase assay
[3] = biological target: Epidermal growth factor receptor (Homo sapiens, UniProt P00533); experiment: Inhibition of N-terminal GST-tagged human recombinant EGFR cytoplasmic domain (668 to 1210 residues) expressed in baculovirus expression system by Z'-LYTE kinase assay
[4] = biological target: Epidermal growth factor receptor (Homo sapiens, UniProt P00533, L861Q); experiment: Inhibition of N-terminal GST-tagged human recombinant EGFR L861Q mutant (668 to 1210 residues) expressed in baculovirus expression system by Z'-LYTE kinase assay
[5] = biological target: Epidermal growth factor receptor (Homo sapiens, UniProt P00533, L858R); experiment: Inhibition of N-terminal GST-tagged human recombinant EGFR L858R mutant (668 to 1210 residues) expressed in baculovirus expression system by Z'-LYTE kinase assay
K562 = experiment: Antiproliferative activity against human K562 cells assessed as inhibition of cell growth after 72 hrs by CCK8 assay; conditions: K562, 72 h

Chain of Epidermal growth factor receptor (Homo sapiens, UniProt P00533, T790M) (P00533 25-1210 T790M limits assumed): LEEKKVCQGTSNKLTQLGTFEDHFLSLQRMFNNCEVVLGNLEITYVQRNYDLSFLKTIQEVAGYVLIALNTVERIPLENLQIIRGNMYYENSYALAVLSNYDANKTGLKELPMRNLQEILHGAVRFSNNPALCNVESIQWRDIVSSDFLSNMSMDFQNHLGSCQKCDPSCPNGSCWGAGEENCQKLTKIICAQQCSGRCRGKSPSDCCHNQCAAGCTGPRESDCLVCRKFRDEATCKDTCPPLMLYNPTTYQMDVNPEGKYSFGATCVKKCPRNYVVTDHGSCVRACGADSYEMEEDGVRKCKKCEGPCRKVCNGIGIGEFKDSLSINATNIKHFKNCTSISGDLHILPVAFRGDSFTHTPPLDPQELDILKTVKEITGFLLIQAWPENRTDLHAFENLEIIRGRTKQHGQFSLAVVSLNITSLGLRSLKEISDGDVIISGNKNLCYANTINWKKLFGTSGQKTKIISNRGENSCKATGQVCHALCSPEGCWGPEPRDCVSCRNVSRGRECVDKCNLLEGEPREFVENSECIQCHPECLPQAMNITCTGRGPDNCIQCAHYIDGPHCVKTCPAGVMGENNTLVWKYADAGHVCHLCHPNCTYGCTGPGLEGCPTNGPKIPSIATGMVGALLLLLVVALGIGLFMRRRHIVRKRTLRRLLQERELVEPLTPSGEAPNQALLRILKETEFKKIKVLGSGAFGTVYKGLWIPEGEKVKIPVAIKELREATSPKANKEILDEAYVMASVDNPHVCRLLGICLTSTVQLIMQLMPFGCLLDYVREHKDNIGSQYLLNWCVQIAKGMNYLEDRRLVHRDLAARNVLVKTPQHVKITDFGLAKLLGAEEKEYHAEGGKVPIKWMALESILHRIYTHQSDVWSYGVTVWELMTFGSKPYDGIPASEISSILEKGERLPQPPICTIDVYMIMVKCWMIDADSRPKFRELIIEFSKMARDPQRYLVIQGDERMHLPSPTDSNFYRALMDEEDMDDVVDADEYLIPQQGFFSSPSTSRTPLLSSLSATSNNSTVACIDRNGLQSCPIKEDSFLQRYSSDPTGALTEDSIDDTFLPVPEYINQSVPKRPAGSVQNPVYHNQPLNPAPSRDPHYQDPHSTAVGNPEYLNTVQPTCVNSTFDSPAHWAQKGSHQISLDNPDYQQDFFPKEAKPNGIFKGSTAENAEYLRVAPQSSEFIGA
Chain of Epidermal growth factor receptor (Homo sapiens, UniProt P00533) (P00533 whole entry, the tested form may be a part): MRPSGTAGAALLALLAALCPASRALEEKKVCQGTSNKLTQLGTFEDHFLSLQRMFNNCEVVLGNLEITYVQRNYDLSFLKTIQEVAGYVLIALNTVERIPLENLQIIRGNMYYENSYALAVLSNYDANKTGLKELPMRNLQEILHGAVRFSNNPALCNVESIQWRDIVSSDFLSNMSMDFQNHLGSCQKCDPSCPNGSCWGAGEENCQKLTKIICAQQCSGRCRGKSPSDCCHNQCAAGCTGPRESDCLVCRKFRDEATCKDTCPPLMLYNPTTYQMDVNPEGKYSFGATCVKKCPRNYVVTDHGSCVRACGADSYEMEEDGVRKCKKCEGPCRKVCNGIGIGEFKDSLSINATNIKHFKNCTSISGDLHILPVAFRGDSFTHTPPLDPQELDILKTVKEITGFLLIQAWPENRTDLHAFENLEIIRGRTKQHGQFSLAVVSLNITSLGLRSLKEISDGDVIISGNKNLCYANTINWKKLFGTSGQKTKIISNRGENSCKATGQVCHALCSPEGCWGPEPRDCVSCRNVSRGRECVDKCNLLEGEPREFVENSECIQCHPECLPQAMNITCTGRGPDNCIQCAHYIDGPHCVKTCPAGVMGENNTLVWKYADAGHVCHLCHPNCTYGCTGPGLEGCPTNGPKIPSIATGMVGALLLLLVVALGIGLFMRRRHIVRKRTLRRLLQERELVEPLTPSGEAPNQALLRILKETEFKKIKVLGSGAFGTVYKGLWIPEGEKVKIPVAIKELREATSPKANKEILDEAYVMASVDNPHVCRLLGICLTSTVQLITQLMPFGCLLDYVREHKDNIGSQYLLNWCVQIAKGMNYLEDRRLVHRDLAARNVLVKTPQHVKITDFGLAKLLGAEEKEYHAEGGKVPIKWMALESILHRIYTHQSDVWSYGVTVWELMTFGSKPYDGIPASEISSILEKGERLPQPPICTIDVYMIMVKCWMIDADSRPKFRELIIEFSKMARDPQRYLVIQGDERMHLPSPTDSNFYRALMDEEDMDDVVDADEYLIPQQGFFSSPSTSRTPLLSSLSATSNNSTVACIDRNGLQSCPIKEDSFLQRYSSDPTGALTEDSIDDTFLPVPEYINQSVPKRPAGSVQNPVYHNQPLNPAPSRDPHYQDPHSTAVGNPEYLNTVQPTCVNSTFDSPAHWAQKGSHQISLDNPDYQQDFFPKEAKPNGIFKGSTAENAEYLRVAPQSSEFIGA
Chain of Epidermal growth factor receptor (Homo sapiens, UniProt P00533, L858R) (P00533 25-1210 L858R limits assumed): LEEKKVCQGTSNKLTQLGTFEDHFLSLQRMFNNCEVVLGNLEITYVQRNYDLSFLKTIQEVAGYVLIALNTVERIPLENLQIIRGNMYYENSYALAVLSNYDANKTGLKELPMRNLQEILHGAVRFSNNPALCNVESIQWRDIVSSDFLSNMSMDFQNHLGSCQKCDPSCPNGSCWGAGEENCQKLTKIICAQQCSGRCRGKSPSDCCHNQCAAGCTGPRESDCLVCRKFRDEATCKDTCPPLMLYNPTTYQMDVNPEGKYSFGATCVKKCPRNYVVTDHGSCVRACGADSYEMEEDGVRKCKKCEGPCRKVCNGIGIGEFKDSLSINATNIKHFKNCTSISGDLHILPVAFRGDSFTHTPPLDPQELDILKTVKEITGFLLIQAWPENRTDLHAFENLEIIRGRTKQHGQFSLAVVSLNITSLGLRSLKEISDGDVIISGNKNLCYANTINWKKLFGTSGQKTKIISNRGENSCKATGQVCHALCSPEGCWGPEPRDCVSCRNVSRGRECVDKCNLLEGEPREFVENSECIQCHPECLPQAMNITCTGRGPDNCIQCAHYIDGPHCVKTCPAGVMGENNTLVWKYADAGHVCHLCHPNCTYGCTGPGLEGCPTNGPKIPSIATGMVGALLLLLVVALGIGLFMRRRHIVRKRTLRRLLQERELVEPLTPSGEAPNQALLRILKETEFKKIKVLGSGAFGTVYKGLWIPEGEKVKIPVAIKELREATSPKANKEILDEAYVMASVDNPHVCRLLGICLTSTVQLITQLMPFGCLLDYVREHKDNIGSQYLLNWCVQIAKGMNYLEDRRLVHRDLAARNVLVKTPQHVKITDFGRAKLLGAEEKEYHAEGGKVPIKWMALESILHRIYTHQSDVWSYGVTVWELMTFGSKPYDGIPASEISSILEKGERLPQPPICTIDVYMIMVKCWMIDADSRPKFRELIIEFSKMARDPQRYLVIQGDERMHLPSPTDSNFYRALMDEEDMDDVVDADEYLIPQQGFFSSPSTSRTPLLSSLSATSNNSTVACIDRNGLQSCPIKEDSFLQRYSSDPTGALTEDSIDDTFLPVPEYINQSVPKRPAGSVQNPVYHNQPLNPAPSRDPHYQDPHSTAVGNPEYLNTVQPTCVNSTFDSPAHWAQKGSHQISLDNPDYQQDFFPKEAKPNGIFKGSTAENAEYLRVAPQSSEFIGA
Chain of Epidermal growth factor receptor (Homo sapiens, UniProt P00533, L861Q) (P00533 25-1210 L861Q limits assumed): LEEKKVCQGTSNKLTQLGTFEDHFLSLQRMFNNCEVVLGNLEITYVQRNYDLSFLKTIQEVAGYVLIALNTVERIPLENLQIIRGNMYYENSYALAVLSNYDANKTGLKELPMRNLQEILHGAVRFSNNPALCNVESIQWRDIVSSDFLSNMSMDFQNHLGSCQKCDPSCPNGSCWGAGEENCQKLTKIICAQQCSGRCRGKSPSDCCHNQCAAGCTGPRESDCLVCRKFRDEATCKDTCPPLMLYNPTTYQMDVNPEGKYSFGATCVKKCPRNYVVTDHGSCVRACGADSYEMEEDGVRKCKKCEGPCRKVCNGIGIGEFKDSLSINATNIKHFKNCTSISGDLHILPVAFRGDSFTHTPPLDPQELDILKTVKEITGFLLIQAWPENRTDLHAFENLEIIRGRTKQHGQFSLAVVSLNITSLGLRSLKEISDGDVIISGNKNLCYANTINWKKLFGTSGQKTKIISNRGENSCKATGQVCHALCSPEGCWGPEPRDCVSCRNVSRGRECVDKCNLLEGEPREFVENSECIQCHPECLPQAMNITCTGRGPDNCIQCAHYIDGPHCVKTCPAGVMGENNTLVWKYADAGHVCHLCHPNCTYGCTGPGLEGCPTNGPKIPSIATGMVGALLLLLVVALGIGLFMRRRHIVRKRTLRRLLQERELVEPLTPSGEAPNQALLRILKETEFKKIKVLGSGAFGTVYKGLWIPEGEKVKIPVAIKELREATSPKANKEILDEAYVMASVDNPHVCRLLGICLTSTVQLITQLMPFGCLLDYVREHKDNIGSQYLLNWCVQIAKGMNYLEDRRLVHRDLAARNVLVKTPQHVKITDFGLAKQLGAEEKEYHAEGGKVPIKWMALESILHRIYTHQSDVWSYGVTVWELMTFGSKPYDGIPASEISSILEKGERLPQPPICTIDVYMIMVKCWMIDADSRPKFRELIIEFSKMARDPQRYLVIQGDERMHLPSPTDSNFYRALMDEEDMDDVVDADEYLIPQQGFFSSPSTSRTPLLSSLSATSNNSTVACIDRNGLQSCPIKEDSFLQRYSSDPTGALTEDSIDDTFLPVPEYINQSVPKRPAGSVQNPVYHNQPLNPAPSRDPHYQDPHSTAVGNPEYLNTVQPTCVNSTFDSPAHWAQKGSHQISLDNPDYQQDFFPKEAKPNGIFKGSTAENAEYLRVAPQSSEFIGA

Structure (SMILES) | GI50 (Huh-7) [nM] | GI50 (NCI-H1975) [nM] | GI50 (MCF7) [nM] | Activity [1] | IC50 [2] [nM] | IC50 [3] [nM] | IC50 [4] [nM] | IC50 [5] [nM] | GI50 (K562) [nM]
C#Cc1cccc(Nc2ncnc3cc(OC)c(OCCCCCN/C(=N\C#N)Nc4ccncc4)cc23)c1 | 1.64 | 78.3 | 0.1 | Non-Toxic | 153 | 0.23 | 0.26 | 0.26 | 38
C#Cc1cccc(Nc2ncnc3cc(OC)c(OCCCCCCCN/C(=N\C#N)Nc4cccnc4)cc23)c1 | 9.94 | – | 0.63 | – | 448 | 0.538 | 0.49 | 0.48 | 42.1
C#Cc1cccc(Nc2ncnc3cc(OC)c(OCCCCCCCN/C(=N\C#N)Nc4ccncc4)cc23)c1 | 1.81 | – | 0.21 | – | 581 | 0.473 | 0.55 | 0.46 | 50.9
C#Cc1cccc(Nc2ncnc3cc(OC)c(OCCCCCN/C(=N\C#N)Nc4cccnc4)cc23)c1 | 62.9 | – | 0.98 | – | 228 | 0.52 | 0.46 | 0.41 | 175
C#Cc1cccc(Nc2ncnc3cc(OC)c(OCCCCCCN/C(=N\C#N)Nc4cccnc4)cc23)c1 | – | – | 0.16 | – | 326 | 0.32 | 0.38 | 0.38 | 24.6
C#Cc1cccc(Nc2ncnc3cc(OC)c(OCCCCCCN/C(=N\C#N)Nc4ccncc4)cc23)c1 | 1.87 | – | 0.15 | – | 323 | 0.35 | 0.36 | 0.32 | 7.47
CC(=O)O[C@H]1C(=O)[C@@]2(C)[C@H]([C@H](OC(=O)c3ccccc3)[C@]3(O)C[C@H](OC(=O)[C@H](O)[C@@H](NC(=O)c4ccccc4)c4ccccc4)C(C)=C1C3(C)C)[C@]1(OC(C)=O)CO[C@@H]1C[C@@H]2O [PACLITAXEL] | 7.41 | – | 4.85 | – | – | – | – | – | 2.76
